PKA-R2B activ: activators of PKA-R2B holoenzyme, primary screen, biochemical, fluorescence polarization, Cy5-IP20, human; cAMP-dependent protein kinase catalytic subunit beta (Homo sapiens) + cAMP-dependent …; PKA-R2B holoenzyme dissociation; R2B truncated from residue 108, S112A mutant; 0% DMSO only, 100% 113 µM cGMP; activation, % at 11.4 µM; actives 0.079% (n = 340,000); AID 504700, 2011;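 active = activation above a cutoff set at the mean over all compounds plus 3 SD, cut at about 18% in these data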;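 also: higher means more holoenzyme dissociation and a rise in polarization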
PKA-R1A activ: activators of PKA-R1A holoenzyme, primary screen, biochemical, fluorescence polarization, Cy5-IP20, bovine R1A, mouse PKAc. cAMP-dependent protein kinase type I-alpha regulatory subunit (Bos taurus) + …. PKA-R1A dissociation; scaled: DMSO 0%, 113 µM cGMP 100%. actives 0.083% (n = 340,000). activation, % at 11.4 µM;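 active = percent activation above the mean of all tested compounds plus 3 SD, cut at about 19% in these data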;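 also: higher means more PKAc released from R1A so a rise in polarization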
NTR1 agonist: agonists of human NTR1, primary screen, imaging, U2OS cells, beta-arrestin-GFP, high content; NTR1-U2OS beta-arrestin-GFP spot imaging, agonist mode; activation, % at 20 µM; actives 0.17% (n = 330,000);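 active = activation at or above 40% of the spot to cytoplasm intensity ratio, with at least 20 cells analyzed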;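 also: 0% = DMSO without peptide and 100% = 100 nM NTR1 peptide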
CAL PDZ FP-1: untagged CAL PDZ binding inhibitors, primary screen, biochemical, fluorescence polarization, HTS; Golgi-associated PDZ and coiled-coil motif-containing protein (Homo sapiens), Q9HD26; purified CAL PDZ, TMR-peptide fluorescence polarization, 1 h; inhibition, % at 24.9 µM; actives 0.92% (n = 300,000); AID 602252, 2012;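 active = mean inhibition of at least 30% with at least half of replicates also reaching 30%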;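 also: 0% = DMSO neutral control and 100% = excess unlabeled competitor peptide PRC23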
dFosB act: activators of delta FosB homodimer, primary screen, biochemical, fluorescence polarization, TAMRA-CDK5 oligo, single point | Protein FosB (Mus musculus), P13346 | purified delta FosB; percent of positive-control signal above neutral wells | activation, % at 25 µM | actives 0.99% (n = 340,000) | AID 493131, 2011;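 active = mean activation above about 17%, with every replicate also reaching it, limit read from the data, passing the limit was not always enough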
Target sequence (P13346 whole entry, looked up): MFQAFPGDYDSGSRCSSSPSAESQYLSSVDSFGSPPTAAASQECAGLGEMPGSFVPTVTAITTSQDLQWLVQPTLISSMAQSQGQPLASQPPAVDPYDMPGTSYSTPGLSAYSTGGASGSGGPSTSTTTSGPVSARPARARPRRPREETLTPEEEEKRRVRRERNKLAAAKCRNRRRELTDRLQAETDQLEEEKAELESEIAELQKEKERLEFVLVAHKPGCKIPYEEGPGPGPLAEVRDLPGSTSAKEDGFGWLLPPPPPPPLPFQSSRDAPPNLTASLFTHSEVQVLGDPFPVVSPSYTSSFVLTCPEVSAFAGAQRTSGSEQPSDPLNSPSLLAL
CAL PDZ FP-2: CAL PDZ peptide-binding inhibitors, primary screen, biochemical, fluorescence polarization, Cer-tagged CAL PDZ, HTS. Golgi-associated PDZ and coiled-coil motif-containing protein (Homo sapiens), Q9HD26. purified CAL PDZ, TMR-peptide fluorescence polarization, 1 h. inhibition, % at 20 µM. actives 0.02% (n = 330,000). AID 504414, 2011;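 active = highest replicate inhibition of at least 40%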;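 also: plate controls were DMSO neutral control wells for no effect and unlabeled competitor peptide control wells for full effect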
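System: purified tagged CAL PDZ domain construct (CerCALP). Schedule: 1 h incubation at room temperature before polarization reading. Medium: 25 mM sodium phosphate pH 7.4, 150 mM NaCl, TCEP, IgG, Thesit. Read-out: percent inhibition from loss of millipolarization. Measured by: FP readout, S and P plane fluorescence. Probe or stimulus: fluorescent TMR peptide probe.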
R1A FP artifact: FP signal interference without PKA proteins, confirmation, artefact control for PKA-R1A activator project, biochemical, fluorescence polarization, triplicate. shares compounds with PKA-R1A activ. Cy5-IP20 peptide alone, fluorescence polarization artifact counterscreen. activation, % at 11.4 µM. actives 7% (n = 280). AID 504799, 2011;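 active = mean activation over triplicate runs exceeds the adjusted cutoff derived for the parent primary screen, cut at about 19% in these data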;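 also: no PKA protein present so any polarization rise reflects compound interference; 0% = tracer peptide mix alone and 100% = mix with added PKA catalytic subunit; higher means stronger polarization artifact and likely false positive in parent screen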
PKA-R1A act conf: activators of PKA-R1A holoenzyme, confirmation, biochemical, fluorescence polarization, Cy5-IP20, triplicate. activation, % at 11.4 µM. shares compounds with PKA-R1A activ. actives 9% (n = 280). AID 504800, 2011. PKA-R1A holoenzyme dissociation;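 active = mean activation over replicate wells exceeds the adjusted hit threshold taken from the earlier primary screen, cut at about 20% in these data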;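 also: 0% = holoenzyme mix with DMSO only and 100% = cGMP-activated control wells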
Target sequence (P00514 whole entry, looked up): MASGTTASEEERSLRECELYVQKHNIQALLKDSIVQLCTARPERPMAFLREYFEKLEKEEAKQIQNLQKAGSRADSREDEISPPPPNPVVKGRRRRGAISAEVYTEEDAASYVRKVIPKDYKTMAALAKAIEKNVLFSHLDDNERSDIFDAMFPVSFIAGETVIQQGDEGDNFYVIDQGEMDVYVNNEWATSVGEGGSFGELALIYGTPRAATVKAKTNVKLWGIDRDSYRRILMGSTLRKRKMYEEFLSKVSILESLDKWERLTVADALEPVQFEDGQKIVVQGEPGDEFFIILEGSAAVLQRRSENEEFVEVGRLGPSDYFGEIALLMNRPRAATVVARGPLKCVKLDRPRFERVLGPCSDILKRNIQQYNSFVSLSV
* marks the source's active call; other numbers are inactive results. Compounds with a hit are over-represented: about 2% of the library has one in this group of screens.

COc1ccc(C(=O)Nc2c3c(nn2-c2ccc(Cl)cc2)CS(=O)(=O)C3)cc1 was read as PKA-R2B activ -8, PKA-R1A activ 20*, NTR1 agonist 4, CAL PDZ FP-1 -5, dFosB act -8, CAL PDZ FP-2 -2, R1A FP artifact 0 and PKA-R1A act conf 0.
COC(=O)C1=CN(c2cccc(Cl)c2)C=C(C(=O)OC)C1c1cccc(OC)c1 was read as PKA-R2B activ 0, PKA-R1A activ 19*, NTR1 agonist 3, CAL PDZ FP-1 -5, dFosB act -13, CAL PDZ FP-2 -2, R1A FP artifact -1 and PKA-R1A act conf -7.
Screening COc1ccc2c(c1OC)C(=O)OC2Nc1ncccc1C (centres undefined) returned PKA-R2B activ 8, PKA-R1A activ 19*, NTR1 agonist 2, CAL PDZ FP-1 -5, dFosB act 2, CAL PDZ FP-2 -1, R1A FP artifact 5 and PKA-R1A act conf 1.
For COc1ccc(/C=C(\C#N)C(=O)OCCNC(=O)c2ccncc2)cc1 the results were PKA-R2B activ 10, PKA-R1A activ 20*, NTR1 agonist -1, CAL PDZ FP-1 9, dFosB act -6, CAL PDZ FP-2 -3, R1A FP artifact -1 and PKA-R1A act conf -2.
`CCN1C[C@@H]2[C@@H]3C(=O)N(C)C(=O)[C@@H]3[C@](CC)(C1=O)N2C(=O)c1ccccc1` gave PKA-R2B activ -14, PKA-R1A activ -10, CAL PDZ FP-1 -3, dFosB act 3 and CAL PDZ FP-2 -1.
CC(=O)c1cccc(S(=O)(=O)N2CCN(CCOc3ccccc3)CC2)c1 was read as PKA-R2B activ -5, PKA-R1A activ 3, NTR1 agonist 1, CAL PDZ FP-1 0, dFosB act -8 and CAL PDZ FP-2 1.
COc1ccc(C(C(=O)NC2CCCC2)N(CCO)C(=O)Cn2nnc(-c3ccc(C)o3)n2)cc1OC (centres undefined) was read as PKA-R2B activ -1, PKA-R1A activ 0, NTR1 agonist 0, CAL PDZ FP-1 -6, dFosB act -16 and CAL PDZ FP-2 -2.
For CC(C)C[C@H](NC(=O)c1nc[nH]c1C(=O)N[C@@H](CC(C)C)C(=O)OC(C)(C)C)C(=O)OCc1ccccc1 the results were NTR1 agonist 29.
`CC(=O)NCc1ccc(C(=O)CSc2nnc(C3CC3)n2C2CC2)cc1` gave PKA-R2B activ 3, PKA-R1A activ 6, NTR1 agonist 0, CAL PDZ FP-1 -3, dFosB act -1 and CAL PDZ FP-2 1.
`CC1=C(c2ccccc2)C=NNCC1=O` gave PKA-R2B activ 9, PKA-R1A activ -2, CAL PDZ FP-1 1, dFosB act -7 and CAL PDZ FP-2 0.
CCN(CC(=O)Nc1ccccc1OC)C(=O)CSCc1ccc(C)cc1 was read as PKA-R2B activ 0, PKA-R1A activ 22*, NTR1 agonist -1, CAL PDZ FP-1 -2, dFosB act -12, CAL PDZ FP-2 -1, R1A FP artifact -4 and PKA-R1A act conf -1.
CCOc1ccc(NC(=O)CN(C)C(=O)CCNC(=O)c2ccco2)cc1OCC was read as PKA-R2B activ 12, PKA-R1A activ 19*, NTR1 agonist 2, CAL PDZ FP-1 -2, dFosB act -1, CAL PDZ FP-2 -2, R1A FP artifact 0 and PKA-R1A act conf 1.
CN(C)c1ccc(C=NCC2COc3ccccc3O2)cc1 (centres undefined) was read as PKA-R2B activ 1, PKA-R1A activ -5, NTR1 agonist 1, CAL PDZ FP-1 -6, dFosB act 7 and CAL PDZ FP-2 0.
`O=C(NNC(=S)Nc1cccc(Cl)c1)c1ccccc1` gave PKA-R2B activ 10, PKA-R1A activ 20*, NTR1 agonist 0, CAL PDZ FP-1 -4, dFosB act 5, CAL PDZ FP-2 0, R1A FP artifact 6 and PKA-R1A act conf 9.
Screening CN(Cc1ccccc1)c1ccc(C(CC(N)=O)NC(=O)c2ccc(Br)cc2)cc1[N+](=O)[O-] (centres undefined) returned PKA-R2B activ 8, PKA-R1A activ 25*, NTR1 agonist 25, CAL PDZ FP-1 -1, dFosB act 0, CAL PDZ FP-2 0, R1A FP artifact 19* and PKA-R1A act conf 19*.
For O=C(CSc1nncs1)NNC(=O)c1ccco1 the results were PKA-R2B activ 1, PKA-R1A activ -7, NTR1 agonist 3, dFosB act 3 and CAL PDZ FP-2 -1.
Screening COc1ccc(NC(=O)c2c(N)no[n+]2[O-])c(OC)c1 returned PKA-R2B activ 3, PKA-R1A activ 3, NTR1 agonist 0, CAL PDZ FP-1 -7, dFosB act -3 and CAL PDZ FP-2 1.
For Cc1oc(-c2ccccc2Cl)nc1CS(=O)CC(=O)NCc1ccccc1Cl (centres undefined) the results were PKA-R2B activ -4, PKA-R1A activ -10, NTR1 agonist -1, CAL PDZ FP-1 -1, dFosB act -9 and CAL PDZ FP-2 -2.
COc1ccc(C)cc1NC(=O)CO/N=C(\N)CC(=O)Nc1ccccc1OC was read as PKA-R2B activ 4, PKA-R1A activ 20*, NTR1 agonist 0, CAL PDZ FP-1 -3, dFosB act -8, CAL PDZ FP-2 0, R1A FP artifact 3 and PKA-R1A act conf 1.
Screening Nc1nnnn1CC(=O)N/N=C/c1cc([N+](=O)[O-])ccc1Cl returned PKA-R2B activ -14, PKA-R1A activ -4, NTR1 agonist 0, CAL PDZ FP-1 -3, dFosB act 2 and CAL PDZ FP-2 -1.
COc1ccc(C(=O)C[n+]2cccc3cc(C)ccc32)cc1 was read as PKA-R2B activ 1, PKA-R1A activ 19*, NTR1 agonist -1, CAL PDZ FP-1 1, dFosB act 7, CAL PDZ FP-2 -2, R1A FP artifact 9 and PKA-R1A act conf 5.
CN1CCN(CCCNC(=O)CCCOc2cc(=O)n(C)c3ccccc23)CC1 was read as PKA-R2B activ -7, PKA-R1A activ 6, NTR1 agonist 1, CAL PDZ FP-1 2, dFosB act -4 and CAL PDZ FP-2 -2.
Cc1[nH]c(=O)[nH]c(=O)c1S(=O)(=O)NCCc1ccc(S(N)(=O)=O)cc1 was read as PKA-R2B activ 1, PKA-R1A activ 3, NTR1 agonist 1, CAL PDZ FP-1 -1, dFosB act -7 and CAL PDZ FP-2 0.
`O=[N+]([O-])c1ccc(CP(=O)(c2ccccc2)c2ccccc2)cc1` gave PKA-R2B activ 9, PKA-R1A activ -6, NTR1 agonist -1, CAL PDZ FP-1 -4, dFosB act -6 and CAL PDZ FP-2 1.

Assay outcomes as filed in PubChem.
